The record followed here is ChEMBL document CHEMBL1157678, “alpha-Glucosidase inhibitory antihyperglycemic activity of substituted chromenone derivatives” (Bioorg Med Chem, 2010).

Experiment [1] in a line: Inhibition of rat intestinal alpha-glucosidase after 5 mins by spectrophotometry. In outline:
(§1)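 Enzyme source was the supernatant of sonicated rat intestinal homogenate after centrifugation. Sample (5 mg/mL DMSO stock) in 100 mM phosphate buffer pH 6.8 was preincubated with enzyme for 5 min, then 5 mM p-nitrophenyl-α-D-glucopyranoside added. p-Nitrophenol was read at 405 nm 5 min later, with substrate-free blanks and a DMSO control. Inhibition (%) = (1 − B/A) × 100; IC50 by logarithmic regression.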

For experiment [2], the species on record is Rattus norvegicus. In words: Inhibition of rat intestinal alpha-glucosidase at 100 ug/mL after 5 mins by spectrophotometry. In outline:
as §1

Experiment [3] deals with Radical scavenging activity. As to the kind of experiment: Antioxidant activity assessed as DPPH radical scavenging activity at 25 ug/mL after 30 mins by spectrophotometry. The format is functional. In outline: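 Test sample in DMSO (1 mg/mL stock) was mixed with 0.1 M Tris–HCl pH 7.4 and 0.5 mM DPPH in absolute ethanol. The mixture was shaken and kept in the dark 30 min, then absorbance read at 517 nm. Scavenging (%) = (1 − B/A) × 100 against a control without sample.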
In general terms: The DPPH test is a chemical assay of radical scavenging.

Experiment [4] concerns Rattus norvegicus. As to the kind of experiment: Antihyperglycemic activity in overnight fasted starch-induced hyperglycemic Wistar rat assessed as decrease in plasma glucose level at 100 mg/kg, po administered 15 mins before starch challenge measured after 30 to 120 mins by glucose oxidase method. It is filed as functional, organism-based. On the set-up: dose 100 mg/kg. In outline: (§2)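 Wistar rats of either sex (195–215 g), housed at 22 °C with a 12 h light/dark cycle, fasted overnight. Test agent suspended in normal saline and given orally by gastric intubation; controls received saline. Soluble starch (2 g/kg in saline) fed 15 min later. Retro-orbital blood was collected into EDTA for plasma glucose at 0–120 min. Plasma glucose AUC by trapezoid formula.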

Experiment [5] is filed under the species Rattus norvegicus. As to the kind of experiment: Mixed noncompetitive inhibition of rat intestinal alpha-glucosidase at 10.6 uM by Lineweaver-Burke plot analysis. In outline: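 Conditions follow the rat intestinal α-glucosidase/p-NPG assay, but Vmax kinetics were recorded over 10 min at 30 s intervals after a 10 s lag following substrate addition. Substrate was used at various dilutions, with or without preincubation of inhibitor. Data were analysed on a Lineweaver–Burk plot.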

The subject of experiment [6] is Rattus norvegicus. In words: Antihyperglycemic activity in overnight fasted starch-induced hyperglycemic Wistar rat assessed as decrease in plasma glucose level at 10 mg/kg, po administered 15 mins before starch challenge measured after 30 to 120 mins by glucose oxidase method. The format is functional, organism-based. More on the design: dose 10 mg/kg. Summed up:
as §2

The source made the active and inactive calls. The calls are words filed in the database; no cut-off is given here.

One may read the IC50 as the concentration that inhibits the measured activity by half. Low values mean higher potency, high ones lower potency. As usually defined, the inhibition is the share of the control response that was lost under treatment. In turn, `CCOC(=O)c1cc2cc(-c3ccccc3)ccc2oc1=O` gave an IC50 in experiment [1] of 186 µM. This compound also registered an inhibition in experiment [2] of 77.1%. The Activity in experiment [3] was found to be 4.8%.

Consider `CC(=O)c1cc2cc(-c3ccc(C)cc3)ccc2oc1=O`, for which, in experiment [1], the half-maximal inhibitory concentration (IC50) was 52.6 µM. The same compound came in with an inhibition in experiment [2] of 86.5%. For the same compound, the outcome in experiment [3] was inactive.

As for `O=C(c1ccccc1)c1cc2cc(-c3ccccc3)ccc2oc1=O`, inhibition in experiment [1] was half-maximal at 52.2 µM (IC50). In addition, the inhibition in experiment [2] stood at 70%. Further, the Activity in experiment [3] turned out to be 2.45%.

For the compound `O=C(c1ccccc1)c1cc2ccccc2oc1=O`, the inhibition in experiment [2] turned out to be 44.4%. Further, the Activity in experiment [3] is 30.8%.

`CCOC(=O)c1cc2cc(-c3ccc(C)cc3)ccc2oc1=O`: the IC50 in experiment [1] was determined as 112 µM. Besides, the inhibition in experiment [2] was found to be 65.9%. Also, the outcome in experiment [3] was inactive.

With `CC(=O)c1cc2cc(-c3cncnc3)ccc2oc1=O`, in experiment [1], half-maximal inhibition (IC50) required 37.2 µM. In experiment [2], this compound gave an inhibition of 83.5%. Moreover, the result in experiment [3] was inactive.

In experiment [1], `COc1ccc(-c2ccc3oc(=O)c(C#N)c(C)c3c2)cn1` yielded an IC50 of 44.5 µM. Moreover, in experiment [2], the inhibition was 93.1%. Moreover, in experiment [3], the Activity was 35%.

As to `CC(=O)c1cc2cc(-c3ccccc3)ccc2oc1=O`, in experiment [2], the inhibition result was “inactive”. Also, the Activity in experiment [3] was found to be 19.6%.

On to `CC(=O)c1cc2cc(-c3ccc(F)cc3)ccc2oc1=O`, for which 53.1 µM corresponded to half-maximal inhibition in experiment [1] (IC50). Also, in experiment [2], the inhibition was 74.3%. Further, the Activity in experiment [3] worked out at 15.6%.

Consider `Cc1c(C#N)c(=O)oc2ccc(-c3ccccc3)cc12`, for which inhibition in experiment [1] was half-maximal at 52.9 µM (IC50). In addition, in experiment [2], the inhibition stood at 95.5%. For the same compound, the Activity in experiment [3] amounted to 10.4%.

For `O=C(c1ccccc1)c1cc2cc(Br)ccc2oc1=O`, in experiment [2], the inhibition stood at 18.1%. In experiment [3], the Activity stood at 2.22%.

In experiment [1], `COc1ccc(-c2ccc3oc(=O)c(C(C)=O)cc3c2)cn1` came in with a concentration for half-maximal inhibition (IC50) of 28.2 µM. Further, in experiment [2], the inhibition came out at 86%. For the same compound, the outcome in experiment [4] was Active. Besides, the result in experiment [3] was inactive. The inhibition entry in experiment [5] is “Active”.

`CC(=O)c1cc2cc(-c3cccnc3)ccc2oc1=O`: the IC50 in experiment [1] was found to be 58.1 µM. The compound also registered an inhibition in experiment [2] of 96.4%. For the same compound, the Activity in experiment [3] came out at 3.72%.

Consider `CC(=O)c1cc2cc(-c3ccc(N4CCOCC4)cc3)ccc2oc1=O`, for which the half-maximal inhibitory concentration (IC50) in experiment [1] worked out at 49 µM. In experiment [2], this compound had an inhibition of 85.1%. The Activity in experiment [3] worked out at 20.5%.

Compound `Cc1c(Cl)c(=O)oc2cc(O)ccc12` had a half-inhibitory concentration (IC50) in experiment [1] of 128 µM. In experiment [2], this compound registered an inhibition of 77.8%. In addition, the Activity in experiment [3] was determined as 20.8%.

The compound `CC(=O)c1cc2cc(Br)ccc2oc1=O` showed an inhibition in experiment [2] of 31.9%. Also, in experiment [3], the Activity turned out to be 1.52%.

With `CCOC(=O)c1cc2cc(-c3ccc(OC)nc3)ccc2oc1=O`, in experiment [1], the IC50 is 105 µM. The same compound showed an inhibition in experiment [2] of 76.9%. Besides, the outcome in experiment [3] was inactive.

`CCOC(=O)c1cc2ccc(O)cc2oc1=O` returned an IC50 in experiment [1] of 91 µM. The inhibition in experiment [2] was found to be 77.6%. The result in experiment [3] was inactive.

For the compound `O=C(c1ccccc1)c1cc2ccc(O)cc2oc1=O`, the inhibition in experiment [2] is 53.7%. Moreover, the outcome in experiment [3] was inactive.

`CC(=O)c1cc2cc(-c3ccc(Cl)cc3)ccc2oc1=O` returned an IC50 in experiment [1] of 96.4 µM. In experiment [2], this compound registered an inhibition of 76.9%. Moreover, the Activity in experiment [3] was determined as 12.5%.

As to `CCOC(=O)c1cc2ccccc2oc1=O`, the inhibition in experiment [2] stood at 47%. Also, in experiment [3], the Activity was determined as 1.82%.

Regarding `CC(=O)c1cc2ccccc2oc1=O`, the inhibition in experiment [2] came out at 53.2%. Also, the Activity in experiment [3] came to 0.83%.

Turning to `O=c1cc(CCl)c2ccc(O)cc2o1`, the IC50 in experiment [1] is 243 µM. In experiment [2], this compound registered an inhibition of 78.3%. In addition, in experiment [3], the Activity worked out at 1.32%.

As for `CCOC(=O)c1cc2cc(-c3ccc(F)cc3)ccc2oc1=O`, the IC50 in experiment [1] was determined as 37.6 µM. In experiment [2], this compound displayed an inhibition of 66.7%. The result in experiment [3] was inactive.

In the case of `Cc1c(O)ccc2c(CCl)cc(=O)oc12`, the midpoint of inhibition in experiment [1], the IC50, lay at 68.7 µM. In experiment [2], this compound showed an inhibition of 72.7%. Moreover, in experiment [3], the Activity amounted to 28.5%.

Compound `CCOC(=O)c1cc2cc(-c3cncnc3)ccc2oc1=O` had a 50% inhibitory concentration (IC50) in experiment [1] of 40.5 µM. In experiment [2], the inhibition stood at 80.4%. In addition, in experiment [3], the result was inactive.

In the case of `C[C@H]1O[C@H](O[C@H]2[C@H](O)[C@@H](O)[C@@H](O[C@H]3[C@H](O)[C@@H](O)C(O)O[C@@H]3CO)O[C@@H]2CO)[C@H](O)[C@@H](O)[C@@H]1N[C@H]1C=C(CO)[C@@H](O)[C@H](O)[C@H]1O` (some centres undefined), the result in experiment [6] was Active.
